Bioassay records deposited in PubChem BioAssay by several laboratories.
Most compounds without a hit are left out; they make up all but 6.4% or so of the library.
Ecoli WT expand: E. coli BW25113 growth inhibition, expanded screen; OD600 absorbance; growth inhibition, % at 100 µM; 98,000 compounds, 0.15% hits; AID 710;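 active = growth inhibition above about 50% at one test dose, limit read from the data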;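 also: growth measured after 20 h incubation at 37 °C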
H69AR growth 86K: blocks growth of human H69AR lung tumor cells | H69AR lung tumor viability, ATP luminescence, 72 h; stronger effect = lower value | viability, % at 10 µM | 85,000 compounds, 6% hits | AID 598;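 active = viability at or below 40%; inactive = viability above 40%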;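 also: multidrug resistant small cell line overexpressing MRP-1 efflux transporter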
tolC growth inh: blocks growth of E. coli BW25113 tolC mutant; OD615; growth inhibition, % at 10 µM (by protocol); 65,000 compounds, 2.2% hits; AID 573;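 active = growth inhibition at or above a cutoff equal to the mean over every tested compound plus 3 SD, cut at about 60% in these data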;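 also: growth measured after 20 h incubation at 37 °C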
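Assay system: tolC-deleted E. coli BW25113. Medium: kanamycin-containing LB broth (50 µg/mL). Dosing: 10 µM final, single dose. Timing: bacterial growth with compound for 20 h at 37 °C. Detection: A615 absorbance measurement. Read-out basis: growth inhibition in percent.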
HUVEC inhibit: blocks proliferation of human endothelial cells | viability, % at 10 µM (by protocol) | 86,000 compounds, 1.1% hits | HUVEC proliferation, CellTiter-Glo luminescence, 72 h; stronger effect = lower value;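 active = viability at or below 30%; inactive = viability above 30%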
Fibroblast inh: blocks proliferation of human lung fibroblasts; LL 47 human lung fibroblast viability, ATP luminescence; stronger effect = lower value; viability, % at 10 µM; 85,000 compounds, 1.1% hits;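 active = viability at or below 50% in the single dose screen; inactive = viability above 50%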;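 also: compound exposure lasted 72 h before the ATP readout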
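Assay system: human lung fibroblast line LL 47, low passage. Input: 1,150 fibroblasts seeded per well. Times: overnight cell rest, 72 h compound treatment at 37 °C. Evaluation: % viability of median cell-only signal. Technique: luminescent ATP detection, CellTiter-Glo. Control set: cell-only wells, no compound.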
Jurkat viability: cytotoxicity toward Jurkat cells; Jurkat E6.1 viability, ATP luminescence, 48 h; inhibition, % at 4 µM; 56,000 compounds, 1.2% hits; AID 463;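 active = inhibition above the mean inhibition of all tested compounds plus 3 SD, cut at about 28% in these data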
Of the large screens only hits and unclear results are named; the others gave an inactive call.

O=C(CN1CCC(O)(c2ccccc2F)CC1)NCCc1c[nH]c2ccccc12	none
CCc1ccc(-c2nc(CN3CCC(C(=O)NCc4ccc(F)cc4)CC3)c(C)o2)cc1	H69AR growth 86K 3.3, HUVEC inhibit 14
COc1ccc(NS(=O)(=O)Cc2ccccc2Cl)cn1	none
COC(=O)COc1ccc(S(=O)(=O)N2CCc3ccccc3C2)cc1	HUVEC inhibit 18.8, Fibroblast inh 25.0 (no result: tolC growth inh, Jurkat viability)
COc1ccc(OCCn2c(=N)n(CCO)c3ccccc32)cc1	none
CCCc1cc(-c2n[nH]c(C)c2-c2ccc(C(=O)OCC)o2)c(O)cc1O	none (no result: Jurkat viability)
Cc1cccc(C)c1N(CC(O)Cn1c2ccccc2c2ccccc21)S(C)(=O)=O (configuration not stated)	H69AR growth 86K 21 (no result: tolC growth inh, Jurkat viability)
CS(=O)(=O)N(Cc1ccco1)CC(O)Cn1c2ccccc2c2ccccc21 (configuration not stated)	none (no result: H69AR growth 86K, HUVEC inhibit, Fibroblast inh)
COc1ccccc1C1C=C(c2ccc(C)cc2)Nc2nnnn21 (configuration not stated)	H69AR growth 86K 18.5, Jurkat viability 35.9
CCCCCOc1ccc(C(=O)NCC(=O)NCC(=O)OCC)cc1	H69AR growth 86K 24.6 (no result: Jurkat viability)
COc1ccc(C2=CC(c3c(C)nn(-c4ccccc4)c3Cl)n3nnnc3N2)cc1OC (configuration not stated)	H69AR growth 86K 24.5
CCOc1ccccc1C1CC(=O)NC2=C1C(=O)CCC2 (configuration not stated)	H69AR growth 86K 23.4, Jurkat viability 64.5
CC1CCCCN1S(=O)(=O)c1ccc(S(=O)(=O)N2CCN(c3ccc(F)cc3)CC2)cc1 (configuration not stated)	H69AR growth 86K 19.3
NS(=O)(=O)c1ccc(NC(=O)COC(=O)CCNC(=O)NC23CC4CC(CC(C4)C2)C3)cc1	none (no result: Fibroblast inh, Jurkat viability)
O=C(NC1(C(F)(F)F)C(=O)Nc2c1c(=O)[nH]c(=O)n2-c1ccccc1)c1ccncc1 (configuration not stated)	none (no result: Ecoli WT expand, tolC growth inh, Jurkat viability)
O=C(CN1CCCC1)Nc1ccccc1Cl	none (no result: tolC growth inh, Jurkat viability)
c1cc2ccc3ccc(CN4CCOCC4)c4ccc(c1)c2c34	none (no result: tolC growth inh, Jurkat viability)
CCn1c(Cc2ccc(OC)cc2)nnc1SCC(=O)Nc1cccc(C(=O)OC)c1	Fibroblast inh 48.0
COc1ccc(C(=O)C(CN2CCOCC2)c2ccccc2)cc1 (configuration not stated)	H69AR growth 86K 0.5, Fibroblast inh 11.0 (no result: tolC growth inh, Jurkat viability)
O=C(OCn1ncc(Br)c(Br)c1=O)c1ccccc1Cl	H69AR growth 86K 1.2, HUVEC inhibit 2.6, Fibroblast inh 2.7 (no result: tolC growth inh, Jurkat viability)
Cc1cc(C)cc(OCc2nc3ncc(Br)cc3[nH]2)c1	H69AR growth 86K 10.7, Fibroblast inh 14.1 (no result: Ecoli WT expand, tolC growth inh, Jurkat viability)
CCOc1ccc(NS(=O)(=O)c2ccc(OCC(=O)N3CCCC3)cc2)cc1	none
CCOc1ccc(C2C=C(c3ccc(C)cc3)Nc3nnnn32)cc1 (configuration not stated)	H69AR growth 86K 2.2, HUVEC inhibit 21.9
CC1(C)CC(=O)c2cc(C(=O)NCc3ccco3)c(=O)n(-c3ccc(Cl)cc3)c2C1	Fibroblast inh 47.6
CCN(CC)c1ccc(/C=c2/sc3nnc(-c4ccccc4C)n3c2=O)cc1	H69AR growth 86K 20 (no result: tolC growth inh, Jurkat viability)
O=C(c1ccccc1)C(CCC(CN1CCOCC1)C(=O)c1ccccc1)CN1CCOCC1 (configuration not stated)	H69AR growth 86K 1.3, Fibroblast inh 49.6 (no result: Jurkat viability)
Cc1ccc(C2=CC(c3cccs3)n3nnnc3N2)cc1 (configuration not stated)	none (no result: H69AR growth 86K, tolC growth inh, HUVEC inhibit, Fibroblast inh, Jurkat viability)
COc1cccc2sc(Nc3nc(-c4ccccn4)cs3)nc12	tolC growth inh 98, Jurkat viability 92 (no result: H69AR growth 86K, HUVEC inhibit, Fibroblast inh)
COc1ccc(OC)c(S(=O)(=O)N(C)CC(=O)N2CCN(c3ccc(F)cc3)CC2)c1	Fibroblast inh 18.5
Cc1ccccc1NS(=O)(=O)c1ccc(OCC(=O)N2CCCCC2)cc1	none (no result: tolC growth inh, Jurkat viability)
Cc1cccc(C)c1NC(=O)C(c1cccs1)N(Cc1ccco1)C(=O)Cn1nnc2ccccc21 (configuration not stated)	tolC growth inh 64.3
Cc1cnc(C(=O)Nc2ccccc2F)cn1	none (no result: tolC growth inh, Jurkat viability)
COc1ccccc1C(=O)Nc1c2c(nn1-c1cccc(C)c1C)CS(=O)C2 (configuration not stated)	none
CC1CCN(S(=O)(=O)c2cccc(C(=O)NCc3cccs3)c2)CC1	tolC growth inh 61.6
CC1CCc2nc(NC(=O)CN3CCN(c4ccc(F)cc4)CC3)sc2C1 (configuration not stated)	none (no result: tolC growth inh, Jurkat viability)
Cc1cccc(NC(c2ccc(O)cc2)c2ccc3ccc(C)nc3c2O)n1 (configuration not stated)	none (no result: tolC growth inh, Jurkat viability)
COc1ccccc1CN=Cc1[nH]c2ccc(Br)c(Cl)c2c1O	H69AR growth 86K 25.4 (no result: tolC growth inh, Jurkat viability)
COCCNS(=O)(=O)c1ccc(OCC(=O)OC)c(Cl)c1	none
CC1CCc2nc(NC(=O)c3cc(C(C)(C)C)nn3C)sc2C1 (configuration not stated)	tolC growth inh 67.0 (no result: Ecoli WT expand)
Cc1oc2c(cc(NS(=O)(=O)c3cccs3)c3ccccc32)c1C(=O)OC(C)C	none (no result: Ecoli WT expand, tolC growth inh, Jurkat viability)
Cc1ccc(Nc2nc(CSc3nnnn3-c3ccccc3)cs2)cc1	tolC growth inh 94.2
O=C(CCN1CCN(c2ccccc2F)CC1)c1ccc(Br)cc1	H69AR growth 86K 7.7
OCCn1c(Cl)nc2ccccc21	none (no result: Ecoli WT expand, tolC growth inh, Jurkat viability)
O=S(=O)(NCc1cc(-c2ccccc2)no1)c1ccc(Cl)cc1	none (no result: H69AR growth 86K, tolC growth inh, HUVEC inhibit, Fibroblast inh, Jurkat viability)
OC(CN1CCN(c2ccccn2)CC1)Cn1c2ccccc2c2ccccc21 (configuration not stated)	none
CCOc1ccc(NC(=O)CCN2CCN(c3ccccc3F)CC2)cc1	H69AR growth 86K 24.5 (no result: tolC growth inh, Jurkat viability)
N#Cc1ccc(CSc2nnc(-c3cccs3)n2-c2ccccc2)cc1	tolC growth inh 74
COc1ccc(C2=NOC(C(=O)NCc3ccccc3)C2)cc1 (configuration not stated)	Jurkat viability 45
O=C(Nc1ncc(Cc2ccccc2)s1)c1cccs1	none
Cc1c(C2Nc3ccccc3NC3=C2C(=O)CC(C)(C)C3)cnn1C (configuration not stated)	none (no result: Ecoli WT expand, Jurkat viability)
Cc1cc(C)cc(Nc2cc(=O)n(C3CCCCC3)c(=O)[nH]2)c1	H69AR growth 86K 39.4, tolC growth inh 82.5
CCCn1c(SCC(=O)Nc2nnc(CC)s2)nc2c1c(=O)n(C)c(=O)n2C	none (no result: Ecoli WT expand)
CC(Sc1ccccc1)C(=O)Nc1ccccc1C(=O)N1CCOCC1 (configuration not stated)	none (no result: H69AR growth 86K, tolC growth inh, HUVEC inhibit, Fibroblast inh, Jurkat viability)
COC(=O)c1ccc(-c2ccc(CNCC(O)c3ccccc3)o2)cc1 (configuration not stated)	none
CCOc1ccc(NC(=O)c2ccccc2NC(=O)CN(C)CC(=O)Nc2ccc(C)cc2)cc1	H69AR growth 86K 37.5 (no result: tolC growth inh, Jurkat viability)
COC(=O)C1=C(C)NC(C)=C(C(=O)OC)C1c1cn(-c2ccccc2)nc1-c1ccco1	none (no result: H69AR growth 86K, HUVEC inhibit, Fibroblast inh, Jurkat viability)
CC1CCN(c2ccc(C(=O)NCc3cccs3)cn2)CC1	none
CC(=O)Nc1ccccc1N(C)S(=O)(=O)c1ccc(C)cc1	H69AR growth 86K 37, Jurkat viability 45
COC(=O)c1cccc(NS(=O)(=O)c2ccc(OC)cc2)c1C	H69AR growth 86K 22.8 (no result: Ecoli WT expand, tolC growth inh, Jurkat viability)
